Entries after “also recorded” stand apart in the source; their conditions may differ. Like-named read-outs stand apart in the source and are kept apart here.
Experiments:
[1] = molecular target: T1, rGAPDH (Oryctolagus cuniculus, UniProt P46406); test: Binding of pre-reduced heme to rGAPDH; parameters: species or system rabbit; details: after 10 min
[2] = molecular target: T1, rGAPDH; test: Kinetics of heme transfer from GAPDH to apo-myoglobin, koff; assay type: binding, rabbit
[3] = molecular target: rabbit GAPDH (Oryctolagus cuniculus, UniProt P46406); test: UV-visible binding of protoporphyrin IX analogs to rabbit GAPDH
[4] = molecular target: Shp; details: ref [84], cited from earlier work
[5] = molecular target: hGAPDH (Homo sapiens, UniProt P04406); test: GAPDH dehydrogenase activity assay; assay type: biochemical; details: data not shown
Outline: (§1)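 NADH formation was followed at 340 nm (ε340 = 6.22 mM−1cm−1) in 40 mM triethanolamine, 50 mM Na2HPO4, 0.2 mM EDTA, pH 8.9, with 2 mM NAD and 2 mM D-glyceraldehyde 3-phosphate. Reactions were started with ~1 µg enzyme. The rabbit enzyme was N-His6, Ni-NTA purified; the human enzyme was a GST fusion cleaved with thrombin. Both were expressed in E. coli.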

[6] = molecular target: CcmE; details: ref [82], cited from earlier work
[7] = molecular target: HasAp; details: ref [34], cited from earlier work
[8] = molecular target: T1, rGAPDH; test: Spectrophotometric titration of GAPDH with hemin; assay type: binding, rabbit
[9] = molecular target: Apo-DHR51-LBD; details: read-out: Kd (direct); ref [81]; cited from earlier work
[10] = test system: nitrobindin; details: ref [68]; cited from earlier work
[11] = molecular target: HtsA; details: ref [83], cited from earlier work
[12] = molecular target: HRI (heme regulated inhibitor), eIF2α; details: ref [60], cited from earlier work
[13] = molecular target: T1, rGAPDH; test: Stopped-flow kinetics of heme binding to GAPDH, kon; parameters: species or system rabbit; details: ferric heme, 10 °C
Outline: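 N-terminally His6-tagged rabbit GAPDH, expressed in E. coli BL21(DE3) and Ni-NTA purified. Freshly prepared hemin (5 µM) was mixed by stopped-flow at 10 °C with rGAPDH at 10–80 µM in 100 mM EPPS pH 7.6, 150 mM NaCl and 10% glycerol. Traces were collected on a diode array detector, and kobs was obtained from single-exponential fits.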

[14] = test system: Sperm whale Mb; details: ref [56]; cited from earlier work
[15] = molecular target: pa-HO; details: ref [57], cited from earlier work
[16] = test system: PhuS; details: ref [57]; cited from earlier work
[17] = molecular target: T1, rGAPDH; test: GAPDH dehydrogenase activity assay; assay type: biochemical, rabbit; details: data not shown
Outline: as §1

[18] = test system: BSA; details: cited from earlier work
[19] = molecular target: Rv0203; details: ref [85], cited from earlier work
[20] = molecular target: HTP (PhuT); details: ref [21], cited from earlier work
[21] = molecular target: Nuclear hormone receptor, Rev-erb β; details: read-out: Kd (direct), ref [14], cited from earlier work
[22] = molecular target: Ferric rGAPDH-heme (Oryctolagus cuniculus, UniProt P46406); assay type: binding, rabbit
[23] = molecular target: Fe(II)-GAPDH (ferrous rGAPDH-heme) (Oryctolagus cuniculus, UniProt P46406); test: Stopped-flow kinetics of CO binding to Fe; parameters: species or system rabbit
[24] = test system: CBS; details: ref [44]; cited from earlier work
[25] = Redox potentiometry of rGAPDH-heme; assay type: physicochemical; details: titration of ferric complex with dithionite
[26] = molecular target: T1, rGAPDH; test: Ethoxylation of His residues with DEPC, then heme binding by UV-vis; assay type: biochemical, rabbit; details: 15 mM DEPC, 2 h on ice
Outline: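 Recombinant rabbit GAPDH (N-His6, E. coli BL21(DE3), Ni-NTA purified), 100 µM apo or preformed with 20 µM heme, treated with 15 mM DEPC on ice in 40 mM EPPS pH 7.6, 150 mM NaCl, 10% glycerol. Excess DEPC removed by three buffer exchanges on 10 kDa spin columns. Protein diluted to ~40 µM; UV-vis spectra taken before and after adding 8 µM fresh hemin.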

[27] = pH 7.4 (Tris, 100 mM, 10% glycerol), room temperature
[28] = CO-saturated buffer (1 mM final concentration), 10 °C
[29] = fit of Equation 2 to fast phase

Chain of rabbit GAPDH (P46406 2-333 limits assumed): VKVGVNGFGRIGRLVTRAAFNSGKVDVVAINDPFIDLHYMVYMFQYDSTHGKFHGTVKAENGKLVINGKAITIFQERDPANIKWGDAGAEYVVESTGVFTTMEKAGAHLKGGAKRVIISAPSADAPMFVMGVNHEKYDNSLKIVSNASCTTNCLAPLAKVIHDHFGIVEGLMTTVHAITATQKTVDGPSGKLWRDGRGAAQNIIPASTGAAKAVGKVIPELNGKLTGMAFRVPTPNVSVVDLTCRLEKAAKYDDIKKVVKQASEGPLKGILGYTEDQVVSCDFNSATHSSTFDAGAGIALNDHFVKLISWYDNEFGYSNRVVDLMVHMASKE
Chain of Ferric rGAPDH-heme (P46406 2-333): as the sequence (P46406 2-333 limits assumed) above
T1 sequence (P46406 2-333 limits assumed): as above
Chain of Fe(II)-GAPDH (ferrous rGAPDH-heme) (P46406 2-333): as the sequence (P46406 2-333 limits assumed) above
Chain of hGAPDH (P04406 2-335 limits assumed): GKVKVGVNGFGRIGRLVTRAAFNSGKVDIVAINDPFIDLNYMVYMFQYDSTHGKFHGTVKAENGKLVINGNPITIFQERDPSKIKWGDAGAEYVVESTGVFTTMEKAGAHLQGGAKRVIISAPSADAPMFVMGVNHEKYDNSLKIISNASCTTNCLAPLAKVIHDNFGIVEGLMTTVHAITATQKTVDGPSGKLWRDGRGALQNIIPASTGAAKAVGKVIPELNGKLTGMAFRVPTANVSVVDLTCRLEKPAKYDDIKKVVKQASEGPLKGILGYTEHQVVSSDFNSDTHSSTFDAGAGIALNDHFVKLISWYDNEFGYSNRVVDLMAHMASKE

In the case of `C=CC1=C(C)c2cc3[n-]c(cc4[n-]c(cc5nc(cc1n2)C(C)=C5C=C)c(C)c4CCC(=O)O)c(CCC(=O)O)c3C.[Fe+2]` [ferrous heme], the “fraction of total available reduced heme forming a complex with rGAPDH” value [1] is reported as 18% and the “koff of ferrous (reduced) heme” value ([2]; ferrous heme, 25 °C, anaerobic, single exponential) is reported as 0.0042 s⁻¹.
For Fe(III)-mesoporph IX, the “Binding to GAPDH (Comments)” value ([3]; pH 7.4) was “LS, red-shift”.
In the case of `C=CC1=C(C)c2cc3[n-]c(cc4[n-]c(cc5nc(cc1n2)C(C)=C5C=C)c(C)c4CCC(=O)O)c(CCC(=O)O)c3C.[Cl-].[Fe+3]` [hemin, Fe(III)-protoporphyrin IX], the Kd ([4]; read-out: Kd (koff/kon)) is listed as 22 µM, the “kon” value [4] is listed as 1.6e+06 M⁻¹ s⁻¹ and the “effect of heme binding on dehydrogenase activity” value [5] is listed as “does not affect”. For the same compound, the Kd ([6]; read-out: Kd (direct) (M), high affinity) was 2e-07 M, the Kd ([6]; read-out: Kd (direct) (M), low affinity) was 1e-05 M and the Kd ([7]; read-out: Kd (koff/kon)) was 35 µM. The “kon” value [7] was 1.6e+07 M⁻¹ s⁻¹, the Kd ([8]; read-out: Kd (direct), Wild type rGAPDH) was 0.024 µM and the Kd ([8]; read-out: dissociation constant (Kd), direct titration, 10 µM rGAPDH, hemin 0–35 µM, 100 mM Tris pH 7.4, 10% glycerol) was 0.024 µM. The Kd [9] was 0.43 µM, the heme loss rate [10] was 3.6e-05 s⁻¹ and the Kd ([11]; read-out: Kd (koff/kon)) was 8 µM. For the same compound, the “kon” value [11] was 8e+07 M⁻¹ s⁻¹, the Kd ([12]; read-out: Kd (koff/kon)) was 0.00014 µM and the “koff” value [12] was 0.0015 s⁻¹. For the same compound, the “kon” value [12] was 1.1e+07 M⁻¹ s⁻¹, the kon [13] was 17800 M⁻¹ s⁻¹ and the “Binding to GAPDH (Comments)” value [3, 27] was “LS, red-shift”. The “koff” value [14] was 8.4e-07 s⁻¹, the “kon” value [14] was 7.6e+07 M⁻¹ s⁻¹ and the Kd ([15]; read-out: Kd (koff/kon)) was 0.6 µM. For the same compound, the “koff” value [15] was 0.066 s⁻¹, the “kon” value [15] was 110000 M⁻¹ s⁻¹ and the “koff” value [16] was 0.036 s⁻¹. For the same compound, the “kon” value [16] was 180000 M⁻¹ s⁻¹, the “effect of heme binding on dehydrogenase activity” value [17] was “does not affect” and the heme dissociation rate ([18]; BSA-heme, ref [65]) was 10^−2 s^−1. For the same compound, the Kd ([18]; read-out: Kd (koff/kon), ref [56]) was 0.00022 µM, the “koff” value ([18]; ref [56]) was 0.011 s⁻¹ and the “kon” value ([18]; ref [56]) was 5e+07 M⁻¹ s⁻¹. The Kd ([19]; read-out: Kd (koff/kon)) was 0.00062 µM, the “koff” value [19] was 0.082 s⁻¹ and the “kon” value [19] was 1.3e+08 M⁻¹ s⁻¹. The Kd ([20]; read-out: Kd (direct)) was 1200 µM, the “koff” value [20] was 0.00038 s⁻¹ and the “koff1 (fast phase)” value ([2]; ferric heme, 10 °C, bi-exponential fit) was 0.007 s⁻¹. The Kd ([2]; read-out: Kd (koff/kon) (M), from fast koff, Wild type rGAPDH) was 3.9e-07 M, the Kd ([2]; read-out: Kd (koff/kon) (M), from slow koff, Wild type rGAPDH) was 1.9e-08 M and the Kd ([2]; read-out: approximate affinities from koff/kon, ferric heme, 10 °C) was 1.9e-08 to 3.9e-07 M. For the same compound, the Kd ([21]; Rev-erb β (oxidized)) was 0.117 µM and the Kd ([21]; Rev-erb β (reduced)) was 0.023 µM.
For `N#C[S-].[Na+]` [thiocyanate], the “binding to ferric rGAPDH-heme (spectral shift)” value [22] was “did not bind”.
For `[N-]=[N+]=[N-]` [azide], the “binding to ferric rGAPDH-heme / displacement of distal ligand (as summarised)” value [22] was “unable to bind; also recorded: not displaced”.
For `C=CC1=C(C)c2cc3[nH]c(cc4nc(cc5[nH]c(cc1n2)c(C)c5CCC(=O)O)C(CCC(=O)O)=C4C)c(C)c3C=C` [Protoporph IX, Protoporphyrin IX], the “Binding to GAPDH (Comments)” value [3, 27] was “No binding”.
With Fe(III)-deuteroporph IX the “Binding to GAPDH (Comments)” value ([3]; pH 7.4) was “LS, red-shift”.
For `[C-]#[O+]` [CO, carbon monoxide], the “kobs, 6-coord, 420 nm” value [23] was 1.2 s⁻¹, the “kobs1 (fast phase) of CO binding” value [23, 28] was 1.5 s⁻¹ and the “kobs2 (slow phase) of CO binding” value [23, 28] was 0.068 s⁻¹. The “rate of distal ligand displacement by CO” value ([23]; [CO]>0.2 mM) was 1.75 s⁻¹, the “axial ligand dissociation rate constant k−Y” value [23, 29] was ~ 2 s^−1 and the “ligand rebinding rate ratio kY/k'CO” value [23, 29] was ~ 0.1 mM. The “kobs 5-coord, 410 nm” value ([23]; saturating [CO], [rGAPDHtetramer]/[heme] < 1:1) was 4.3 s⁻¹ and the “rebinding rate ratio for displacement of Cys^52 by CO” value [24] was 106 µM.
For Fe(III)-2,4-diacetyldeuteroporph IX, the “Binding to GAPDH (Comments)” value ([3]; pH 7.4) was “LS, partial binding, red-shift”.
With `c1c[nH]cn1` [imidazole] the “binding to ferric rGAPDH-heme (spectral shift)” value [22] was “did not bind” and the “binding to ferric rGAPDH-heme / displacement of distal ligand (as summarised)” value [22] was “unable to bind”.
For Zn(II)-protoporph IX, the “Binding to GAPDH (Comments)” value ([3]; pH 7.4) was “LS, partial binding, red-shift”.
In the case of `C=Cc1c(C)c2cc3[nH]c(cc4nc(cc5nc(cc1[nH]2)C(C)=C5CCC(=O)[O-])C(CCC(=O)[O-])=C4C)c(C)c3C=C.[Co+2]` [Co(III)-protoporph IX, Co(III)-protoporphyrin IX], the “Binding to GAPDH (Comments)” value [3, 27] is reported as “LS, red-shift” and the “Binding to GAPDH (Comments)” value ([3]; pH 7.4 (Tris, 100 mM, 10% glycerol), room temperature, listed as Co(III)-protoporphyrin IX) is reported as “bound”.
With “GAPDH-heme: pre-formed complex of rabbit GAPDH with heme” the “midpoint potential, reductive titration” value [25] was −153 ± 4 mV.
In the case of `CCOC(=O)OC(=O)OCC` [DEPC, diethylpyrocarbonate], the “effect of DEPC on preformed rGAPDH-heme spectral properties” value [26] is reported as “did not alter; also recorded: had no effect; also recorded: does not alter” and the “effect of DEPC treatment of heme-free rGAPDH on heme binding” value [26] is reported as “abolished the protein’s ability to bind heme; also recorded: hampered heme binding completely; also recorded: unable to bind heme”.

From publication PMC3549054 (Biochemistry, 2012)
